# PGC1a acetyl up: compounds raising PGC1a acetylation signal, primary screen, PGC1a modulator project, cell-based, U2OS, AlphaScreen, signal-increasing mode; overnight; activation, % at 15.6 µM; 350,000 tested, 0.21% active; AID 651723, 2012;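 active = every replicate reaching activation of at least 50%, whatever the mean replicate activation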;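 note: hits raise the AlphaScreen acetylation signal above neutral controls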
#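 System: Flag-PGC1a/GCN5 U2OS cells | Quantity: 7000 cells/well | Times: Overnight compound treatment, 37 °C | Measured by: AlphaScreen proximity luminescence, anti-acetyl-lysine antibody | Dosing: One concentration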
# Active calls of the source: *. The list is a sample of the results.
SMILES,PGC1a acetyl up
N=c1n(Cc2ccccc2)c2ccccc2n1CC(O)COc1ccc(Cl)cc1Cl (stereo not given),-44.3
COc1ccc(NC(=O)Cn2ncc(Cl)c(Cl)c2=O)cc1S(=O)(=O)N1CCOCC1,105.3*
O=S(=O)(Nc1nc2c(s1)CCCC2)c1ccc(F)cc1,-49.2
C[C@@H]1CN([C@@H](C)CO)S(=O)(=O)c2ccc(C#CC3CCCCC3)cc2O[C@H]1CN(C)Cc1cccnc1,-59.9
O=C(C[C@@H]1C[C@@H]2c3cc(NC(=O)Nc4ccccc4F)ccc3O[C@@H]2[C@@H](CO)O1)NCc1ccc(Oc2ccccc2)cc1,-83.8
C[C@@H]1CN([C@H](C)CO)S(=O)(=O)c2ccc(C3=CCCCC3)cc2O[C@H]1CN(C)Cc1ccccc1,-42.9
COc1ccc(S(=O)(=O)N(C)C[C@@H]2Oc3cc(C#CC4CC4)ccc3S(=O)(=O)N([C@H](C)CO)C[C@H]2C)cc1,58.9*
COc1ccc(CCNC(=O)C(=O)NCC2CCCO2)cc1OC (stereo not given),-44.0
C[C@@H]1CN([C@@H](C)CO)S(=O)(=O)c2ccc(C3=CCCCC3)cc2O[C@H]1CN(C)C,-48.3
O=C1C=CCCN1S(=O)(=O)/C=C/c1ccccc1,-58.7
CCn1c(C(C)NC(=O)c2ccccc2C)n[nH]c1=S (stereo not given),-49.8
Cc1cc(C)n2c(SCC(=O)NCc3ccco3)nnc2n1,62.5*
C=C1C(=O)O[C@@H]2[C@H]1[C@@H](OC(=O)/C(C)=C/C)C/C(C)=C\C(=O)/C=C(\C)[C@@H]2O,197.7*
CC(C)C#Cc1ccc2c(c1)O[C@@H](CN(C)Cc1ccccc1)[C@@H](C)CN([C@@H](C)CO)S2(=O)=O,-98.6
C=CCOC(=O)C1=C(C)NC(SCC)=C(C#N)C1c1ccc(Cl)cc1 (stereo not given),-44.7
CC(C)(C)S(=O)N1Cc2cc(C(=O)NCc3ccc(Oc4ccccc4)cc3)nc(-c3cccc(-c4cc5ccccc5o4)c3)c2[C@H]1CCO (stereo not given in full),61.8*
O=C(CC(C(=O)O)c1c[nH]c2ccccc12)c1ccccc1 (stereo not given),-81.2
CC[C@H](C)[C@@H]1NC(=O)[C@@H](CC(C)C)NC(=O)[C@H](C(C)C)NC(=O)[C@H]2CSSC[C@H](NC1=O)C(=O)N2,-72.2
CC(=O)Nc1ccc(Sc2ccc([N+](=O)[O-])o2)cc1,437.6*
Cc1ccsc1C(=O)Nc1cc(Cl)ccc1-n1cncn1,-61.0
CC(C)(C)OC(=O)NCCc1nnc(SCc2ccc(Cl)cc2)o1,-41.0
COc1ccc2nc(NCc3cccnc3)sc2c1,-56.0
O=[N+]([O-])c1c(NCCCO)cc(Sc2nc3ccccc3s2)c2nonc12,-58.2
CCn1cc(C(=O)NCc2cccnc2)c2cc(OC)c(OC)cc2c1=O,-45.4
C=CC(=O)Nc1cccc(Oc2ccnc(Nc3ccc(N4CCN(C)CC4)cc3)n2)c1,-40.0
SMILES,PGC1a acetyl up
COc1cccc(-c2ccc(C3[C@@H]4CN(C(=O)C5CC5)C[C@H]3N4)cc2)c1 (stereo not given in full),57.0*
COc1cccc(NC(=O)N2CCN(c3cccc(C)c3)C(C)C2)c1 (stereo not given),-45.4
CC(C)CC(=O)/C(=C\c1ccc(Cl)cc1Cl)n1cncn1,-60.3
Cc1c(CCOC(=O)CC23CC4CC(CC(C4)C2)C3)sc[n+]1Cc1ccccc1,60.9*
COc1ccc(NC(=O)N[C@@H]2CC[C@H](CCn3cc(-c4ccccc4F)nn3)O[C@H]2CO)cc1,-61.6
Cc1ccccc1C(=O)Nc1ccc(C(=O)O)cc1NC(=O)c1ccccc1C,-41.4
C[C@H]1CN([C@@H](C)CO)S(=O)(=O)c2ccc(Br)cc2O[C@H]1CN(C)S(C)(=O)=O,-106.9
C#CC(=O)N(c1ccc(OC)c(OC)c1)C(C(=O)NC1CCCC1)c1cccs1 (stereo not given),-102.7
COc1ccc(C(=O)/C(=C\c2ccco2)N2C=CC=CC2=C(C#N)C#N)cc1,-71.3
O=C(COc1ccccc1Cl)Nc1ccc(Cl)cn1,98.2*
O=C1c2ccsc2SCCN1Cc1cccc(Cl)c1,50.3*
Cc1ccc(S(=O)(=O)N(C)C[C@@H]2Oc3cc(C#Cc4ccncc4)ccc3S(=O)(=O)N([C@H](C)CO)C[C@H]2C)cc1,-41.5
O=C(OCc1cnc(Cl)s1)c1cccs1,-94.3
O=C(Cn1ncc(Cl)c(Cl)c1=O)NC(=O)NC1CCCCC1,-57.8
COc1ccc(NC(=O)N[C@H]2CC[C@H](CCn3cc(-c4ccccc4F)nn3)O[C@@H]2CO)cc1,-69.1
CCOc1ccc(NC(=O)c2cccc3c2C(=O)N(CCOC)C3)cc1,93.9*
O=C(O)c1cccc(N2C(=O)CSC2c2c(F)cccc2Cl)c1 (stereo not given),56.3*
CC(C)(C)c1ccc(C(=O)Nc2ccc(C(=O)NCc3cccnc3)cc2)cc1,101.5*
C[C@@H]1CN([C@H](C)CO)S(=O)(=O)c2ccc(C#CC3CCCC3)cc2O[C@H]1CN(C)C,51.8*
CCc1ccc(Nc2nnc(SCC(=O)Nc3ccc(C(=O)O)cc3)s2)cc1,-46.1
Cc1ccccc1-c1ccc2c(c1)O[C@H](CN(C)Cc1ccncc1)[C@@H](C)CN([C@@H](C)CO)S2(=O)=O,57.3*
COc1ccc(C(=O)NCCCSC)cc1OC1CCN(C(C)C)CC1,-44.2
O=C(O)c1cccn1Cc1ccccc1F,-54.0
CN1C[C@H](C(=O)N[C@]2(C)O[C@@]3(O)[C@@H]4CCCN4C(=O)[C@H](Cc4ccccc4)N3C2=O)CC2c3cccc4[nH]cc(c34)C[C@H]21 (stereo not given in full),-42.8
CC[C@H](C)C1OC(=O)[C@@H](C)[C@@H](CC)NC(=O)[C@H](C)N(C)C(=O)C(C)(C)C(=O)C(C)NC(=O)[C@H](Cc2ccc(OC)cc2)N(C)C(=O)[C@H](C(C)C)N(C)C(=O)CNC(=O)[C@H](CC(C)C)N(C)C(=O)CNC1=O (stereo not given in full),-74.1
SMILES,PGC1a acetyl up
CCCCn1c(SCC(=O)NCc2ccc3c(c2)OCO3)nnc1C(CC)N(C)C (stereo not given),-43.7
Cc1ccccc1NC(=O)Nc1ccccc1Br,-46.3
CCCSc1nnc(Sc2nnnn2-c2ccccc2)s1,84.4*
O=C(CSc1nc(O)cc(=O)n1-c1ccccc1)N1CCCCC1,-43.8
Cn1nnnc1SCC(=O)NCc1cccc(C(=O)O)c1,-40.8
Clc1ccc(Oc2cccc(/C=N/n3cnnc3)c2)cc1,-83.3
COc1ccc(-c2ccc(C3[C@@H]4CN(C(=O)Nc5cccc(F)c5)C[C@H]3N4)cc2)cc1 (stereo not given in full),64.3*
O=c1[nH]c2nc(Cl)nc(Cl)c2[nH]1,-73.8
Cc1ccccc1-c1nc(C(=O)NCC2CCCO2)cc2c1[nH]c1ccccc12 (stereo not given),61.5*
C=CCNc1nc(Cl)nc(NCc2ccco2)n1,-41.9
Cc1cccc(-c2ccc(C3[C@@H]4CN(C(=O)C5CCCCC5)C[C@H]3N4)cc2)c1 (stereo not given in full),74.0*
C[C@H]1CN([C@@H](C)CO)S(=O)(=O)c2ccc(Br)cc2O[C@@H]1CN(C)S(=O)(=O)c1ccccc1F,64.4*

# Bioassay records as filed in PubChem BioAssay.
